Reference: ChEMBL document CHEMBL4425140, “Discovery of a Potent and Selective Coactivator Associated Arginine Methyltransferase 1 (CARM1) Inhibitor by Virtual Screening” (J Med Chem, 2016)
Active and inactive are the calls of the source. No cut-off for these calls is given here.

Tests used:
[1] = biological target: T1, Histone-arginine methyltransferase CARM1 (Homo sapiens) (UniProt Q86X55); experiment: Binding affinity to full-length Halo-tagged human CARM1 (1 to 608 residues) expressed in 293-F cells assessed as change in melting temperature by Sypro orange dye based differential scanning fluorimetry; type: cell-based
T1 sequence (whole entry): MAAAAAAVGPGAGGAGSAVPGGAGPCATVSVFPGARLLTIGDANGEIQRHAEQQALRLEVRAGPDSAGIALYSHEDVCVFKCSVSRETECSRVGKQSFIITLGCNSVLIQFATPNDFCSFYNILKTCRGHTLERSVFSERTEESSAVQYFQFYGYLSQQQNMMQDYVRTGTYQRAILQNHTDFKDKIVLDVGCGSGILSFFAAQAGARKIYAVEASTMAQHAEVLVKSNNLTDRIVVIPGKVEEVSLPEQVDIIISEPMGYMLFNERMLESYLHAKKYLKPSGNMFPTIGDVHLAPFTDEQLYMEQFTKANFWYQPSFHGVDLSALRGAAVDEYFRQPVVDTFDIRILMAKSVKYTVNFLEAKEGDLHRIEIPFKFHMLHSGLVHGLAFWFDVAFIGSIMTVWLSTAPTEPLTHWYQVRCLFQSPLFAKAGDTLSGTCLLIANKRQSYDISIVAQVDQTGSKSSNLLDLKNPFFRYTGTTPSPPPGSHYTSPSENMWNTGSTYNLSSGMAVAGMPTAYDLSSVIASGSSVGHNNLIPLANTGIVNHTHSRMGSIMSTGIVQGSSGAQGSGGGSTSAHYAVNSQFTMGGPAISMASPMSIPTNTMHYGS

[2] = biological target: T1, Histone-arginine methyltransferase CARM1 (Homo sapiens); experiment: Inhibition of full-length Halo-tagged human CARM1 (1 to 608 residues) expressed in 293-F cells at 50 uM using [3H]-SAM and biotinylated histone peptides by scintillation proximity based radiometric assay; type: cell-based
Summary of the method: (§1)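 Radiometric scintillation proximity assay. Tag-cleaved full-length human CARM1 (1–608) at 25 nM, with 0.7 μM C-terminally biotinylated H3 1–25 peptide and 1.9 μM [3H]-SAM in 20 mM bicine pH 8.5. Transfer of tritiated methyl to the peptide counted as cpm. Single compound concentration per line.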

[3] = biological target: Protein arginine N-methyltransferase 8 (Homo sapiens, UniProt Q9NR22); experiment: Inhibition of PRMT8 (unknown origin)
Protein arginine N-methyltransferase 8, sequence (Q9NR22 whole entry, the tested form may be a part): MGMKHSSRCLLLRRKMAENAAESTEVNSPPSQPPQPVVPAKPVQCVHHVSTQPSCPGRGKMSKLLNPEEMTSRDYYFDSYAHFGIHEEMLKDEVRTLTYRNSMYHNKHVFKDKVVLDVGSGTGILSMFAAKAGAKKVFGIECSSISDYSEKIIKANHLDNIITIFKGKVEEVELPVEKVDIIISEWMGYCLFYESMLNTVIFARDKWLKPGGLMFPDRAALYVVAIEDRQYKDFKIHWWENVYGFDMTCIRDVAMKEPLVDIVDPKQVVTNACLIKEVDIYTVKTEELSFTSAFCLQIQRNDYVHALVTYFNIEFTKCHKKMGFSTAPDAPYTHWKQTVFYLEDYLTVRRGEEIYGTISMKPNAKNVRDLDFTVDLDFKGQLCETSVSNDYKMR

[4] = biological target: T1, Histone-arginine methyltransferase CARM1 (Homo sapiens); experiment: Binding affinity to full-length Halo-tagged human CARM1 (1 to 608 residues) expressed in 293-F cells assessed as change in aggregation temperature by differential static light scattering; type: cell-based
Summary of the method: (§2)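 Full-length human CARM1 (residues 1–608) expressed as a HaloTag fusion in FreeStyle 293-F cells, HaloTag-purified, tag removed with TEV. Heated from 30 to 80 °C at 1 °C/min; aggregation temperature shift read by static light scattering.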

[5] = biological target: T1, Histone-arginine methyltransferase CARM1 (Homo sapiens); experiment: Inhibition of full-length Halo-tagged human CARM1 (1 to 608 residues) expressed in 293-F cells at 10 uM using [3H]-SAM and biotinylated histone peptides by scintillation proximity based radiometric assay; type: cell-based; summary of the method: as §1
[6] = biological target: T2, Histone-arginine methyltransferase CARM1 (Homo sapiens, UniProt Q86X55); experiment: Inhibition of full-length Halo-tagged human CARM1 (1 to 608 residues) expressed in 293-F cells using [3H]-SAM and biotinylated histone peptides by scintillation proximity based radiometric assay; type: cell-based
T2 sequence (Q86X55 whole entry): T1 sequence (whole entry)

[7] = biological target: T1, Histone-arginine methyltransferase CARM1 (Homo sapiens); experiment: Binding affinity to full-length Halo-tagged human CARM1 (1 to 608 residues) expressed in 293-F cells assessed as change in aggregation temperature in presence of SAM by differential static light scattering; type: cell-based; summary of the method: as §2
[8] = biological target: T1, Histone-arginine methyltransferase CARM1 (Homo sapiens); experiment: Binding affinity to full-length Halo-tagged human CARM1 (1 to 608 residues) expressed in 293-F cells assessed as change in melting temperature in presencee of SAM by Sypro orange dye based differential scanning fluorimetry; type: cell-based
[9] = biological target: T2, Histone-arginine methyltransferase CARM1; experiment: Binding affinity to full-length Halo-tagged human CARM1 (1 to 608 residues) expressed in 293-F cells by surface plasmon resonance assay; conditions: read-out: Kd
Summary of the method: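 About 4500 RU of CARM1 amine-coupled to a CM5 chip, blank cell used for reference subtraction. Compounds serially diluted in DMSO, then into HBS-EP buffer at 5% DMSO final. Contact time 30 s at 75 μL/min.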

[10] = biological target: Protein arginine N-methyltransferase 6 (Homo sapiens, UniProt Q96LA8); experiment: Inhibition of PRMT6 (unknown origin)
Protein arginine N-methyltransferase 6, sequence (Q96LA8 whole entry): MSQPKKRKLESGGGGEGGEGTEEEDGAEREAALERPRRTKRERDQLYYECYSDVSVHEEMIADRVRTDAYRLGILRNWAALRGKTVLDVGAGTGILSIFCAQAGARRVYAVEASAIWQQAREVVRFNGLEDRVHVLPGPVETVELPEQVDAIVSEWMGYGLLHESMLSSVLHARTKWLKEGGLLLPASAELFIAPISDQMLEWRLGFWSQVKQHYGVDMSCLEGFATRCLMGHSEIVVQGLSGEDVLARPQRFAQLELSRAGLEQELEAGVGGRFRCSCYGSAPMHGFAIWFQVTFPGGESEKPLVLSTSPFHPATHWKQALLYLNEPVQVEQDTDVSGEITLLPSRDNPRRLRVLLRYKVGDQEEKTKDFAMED

Question: Which ΔTm [1] does the source give for `C[C@H](N)C(=O)NCc1cccnc1Oc1ccc(F)cc1F` here?
Answer: Its ΔTm is 2.1 °C.

Question: And the inhibition [2]?
Answer: Its inhibition is “Active”.

Question: And the IC50 [3]?
Answer: Its IC50 is “Not Active”.

Question: And the ΔTm [4]?
Answer: Its ΔTm is 1.9 °C.

Question: And the inhibition [5]?
Answer: The inhibition was “Active”.

Question: What about the IC50 ([6]; read-out: IC50) of the same molecule?
Answer: Its IC50 is 1.9 µM.

Question: And the Activity [7]?
Answer: The Activity was “Active”.

Question: What about the Activity [8] of the same molecule?
Answer: The Activity was “Active”.

Question: And the Kd [9]?
Answer: Its Kd is 9 µM.

Question: And the IC50 ([10]; read-out: IC50)?
Answer: The IC50 was 14 µM.

Question: Which IC50 [6] does the source give for `CN[C@@H](C)C(=O)NCc1cccnc1Oc1ccc(F)cc1F` here?
Answer: The IC50 was “Not Active”.

Question: And the IC50 [10]?
Answer: Its IC50 is “Not Active”.

Question: For `CCC(c1ccc(OC)cc1)N(C)CCN` (centres undefined), which IC50 [3] is on record?
Answer: The IC50 was “Not Active”.

Question: What about the IC50 [6] of the same molecule?
Answer: The IC50 was “Not Active”.

Question: And the IC50 ([10]; read-out: IC50)?
Answer: Its IC50 is over 25 µM.

Question: `NC1(C(=O)NCc2cccnc2Oc2ccc(F)cc2F)CC1` was tested. Which IC50 [6] did it give?
Answer: Its IC50 is “Not Active”.

Question: And the IC50 [10]?
Answer: Its IC50 is “Not Active”.

Question: With `CN(CCN)Cc1ccccc1` as the molecule, how does the inhibition [2] read?
Answer: The inhibition was “Active”.

Question: What about the IC50 ([3]; read-out: IC50) of the same molecule?
Answer: Its IC50 is 6 µM.

Question: And the inhibition [5]?
Answer: The inhibition was “Active”.

Question: And the IC50 ([6]; read-out: IC50)?
Answer: Its IC50 is 7.5 µM.

Question: And the IC50 ([10]; read-out: IC50)?
Answer: The IC50 was 2.5 µM.

Question: Which inhibition [2] does the source give for `CC(N)C(=O)NCc1ccccc1` (centres undefined) here?
Answer: Its inhibition is “Active”.

Question: And the IC50 [3]?
Answer: Its IC50 is “Not Active”.

Question: What about the inhibition [5] of the same molecule?
Answer: Its inhibition is “Active”.

Question: And the IC50 ([6]; read-out: IC50)?
Answer: Its IC50 is over 20 µM.

Question: And the IC50 [10]?
Answer: The IC50 was “Not Active”.

Question: With `CNCCNC1CCN(c2cccc(-c3ccnc(C)n3)c2)CC1` as the molecule, how does the inhibition [2] read?
Answer: The inhibition was “Active”.

Question: And the IC50 ([3]; read-out: IC50)?
Answer: Its IC50 is 26 µM.

Question: What about the inhibition [5] of the same molecule?
Answer: Its inhibition is “Active”.

Question: What about the IC50 ([6]; read-out: IC50) of the same molecule?
Answer: The IC50 was 11.1 µM.

Question: And the IC50 ([10]; read-out: IC50)?
Answer: The IC50 was 8.9 µM.

Question: For `C[C@H](N)C(=O)NCc1cccnc1N(C)Cc1ccccc1`, which inhibition [2] is on record?
Answer: Its inhibition is “Active”.

Question: What about the IC50 [3] of the same molecule?
Answer: The IC50 was “Not Active”.

Question: What about the inhibition [5] of the same molecule?
Answer: The inhibition was “Active”.

Question: And the IC50 ([6]; read-out: IC50)?
Answer: The IC50 was over 30 µM.

Question: What about the IC50 [10] of the same molecule?
Answer: The IC50 was “Not Active”.

Question: `CNCCN1CCCC1` was tested. Which inhibition [2] did it give?
Answer: Its inhibition is “Active”.

Question: What about the IC50 ([3]; read-out: IC50) of the same molecule?
Answer: Its IC50 is 10 µM.

Question: And the inhibition [5]?
Answer: The inhibition was “Active”.

Question: And the IC50 ([6]; read-out: IC50)?
Answer: Its IC50 is 3.1 µM.

Question: And the IC50 ([10]; read-out: IC50)?
Answer: The IC50 was 1.9 µM.

Question: What does the source list for `CNCC(=O)NCc1cccnc1Oc1ccc(F)cc1F`?
Answer: IC50 [6]: Not Active; IC50 [10]: Not Active
